In ChEMBL document CHEMBL1155297, “Synthesis, antimicrobial and antioxidant activities of substituted pyrazoles, isoxazoles, pyrimidine and thioxopyrimidine derivatives” (2009):

Legend:
Format in all cases: functional
Staphylococcus aureus [1] = experiment: Antibacterial activity against Staphylococcus aureus NCIM 5021 at 100 ug/disk after 24 hrs by agar disk diffusion method; settings: NCIM 5021, 24 h, read-out: IZ
Outline: (§1)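 Agar disc diffusion on nutrient agar plates pre-inoculated with each bacterium. Sterile 6 mm filter-paper discs were moistened with compound in DMSO at the stated per-disc amount. Plates were incubated at 37 °C, and the growth-inhibition zone diameter was read after 24 h. Each determination was run in triplicate, and the mean of three independent readings is reported.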

Staphylococcus aureus [2] = experiment: Antibacterial activity against Staphylococcus aureus NCIM 5021 at 200 ug/disk after 24 hrs by agar disk diffusion method; settings: NCIM 5021, 24 h, read-out: IZ; outline: as §1
Bacillus subtilis [3] = experiment: Antibacterial activity against Bacillus subtilis NCIM 2063 at 100 ug/disk after 24 hrs by agar disk diffusion method; settings: NCIM 2063, 24 h, read-out: IZ; outline: as §1
Bacillus subtilis [4] = experiment: Antibacterial activity against Bacillus subtilis NCIM 2063 at 200 ug/disk after 24 hrs by agar disk diffusion method; settings: NCIM 2063, 24 h, read-out: IZ; outline: as §1
Klebsiella pneumoniae [5] = experiment: Antibacterial activity against Klebsiella pneumoniae NCIM 2957 at 100 ug/disk after 24 hrs by agar disk diffusion method; settings: NCIM 2957, 24 h, read-out: IZ; outline: as §1
Klebsiella pneumoniae [6] = experiment: Antibacterial activity against Klebsiella pneumoniae NCIM 2957 at 200 ug/disk after 24 hrs by agar disk diffusion method; settings: NCIM 2957, 24 h, read-out: IZ; outline: as §1
Proteus vulgaris [7] = experiment: Antibacterial activity against Proteus vulgaris NCIM 2027 at 100 ug/disk after 24 hrs by agar disk diffusion method; settings: NCIM 2027, 24 h, read-out: IZ; outline: as §1
Proteus vulgaris [8] = experiment: Antibacterial activity against Proteus vulgaris NCIM 2027 at 200 ug/disk after 24 hrs by agar disk diffusion method; settings: NCIM 2027, 24 h, read-out: IZ; outline: as §1
Fusarium solani [9] = experiment: Antifungal activity against Fusarium solani NCIM 1330 at 100 ug/disk after 48 hrs by agar disk diffusion method; settings: NCIM 1330, 48 h, read-out: IZ
Outline: (§2)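 Fungal disc diffusion on nutrient agar plates pre-inoculated with each fungus. 6 mm sterile paper discs carried the compound in DMSO at the stated amount per disc. Plates were held at 37 °C, and inhibition-zone diameter was measured after 48 h. Values are the mean of three independent triplicate readings.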

Fusarium solani [10] = experiment: Antifungal activity against Fusarium solani NCIM 1330 at 200 ug/disk after 48 hrs by agar disk diffusion method; settings: NCIM 1330, 48 h, read-out: IZ; outline: as §2
Curvularia lunata [11] = experiment: Antifungal activity against Curvularia lunata NCIM 716 at 100 ug/disk after 48 hrs by agar disk diffusion method; settings: NCIM 716, 48 h, read-out: IZ; outline: as §2
Curvularia lunata [12] = experiment: Antifungal activity against Curvularia lunata NCIM 716 at 200 ug/disk after 48 hrs by agar disk diffusion method; settings: NCIM 716, 48 h, read-out: IZ; outline: as §2
Aspergillus niger [13] = experiment: Antifungal activity against Aspergillus niger NCIM 596 at 100 ug/disk after 48 hrs by agar disk diffusion method; settings: NCIM 596, 48 h, read-out: IZ; outline: as §2
Aspergillus niger [14] = experiment: Antifungal activity against Aspergillus niger NCIM 596 at 200 ug/disk after 48 hrs by agar disk diffusion method; settings: NCIM 596, 48 h, read-out: IZ; outline: as §2
[15] = system: Radical scavenging activity; experiment: Antioxidant activity assessed as DPPH free radical scavenging activity at 100 uM after 20 mins
Outline: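 DPPH scavenging: compound solutions were added to DPPH in dioxane/ethanol and kept at ambient temperature for 20 min. Absorbance was read at 517 nm. The test–control difference was expressed as percent DPPH radical scavenging.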

[16] = Antioxidant activity assessed as nitric oxide production at 100 uM after 120 mins by Griess reagent method
Outline: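 Nitric oxide assay with Griess read-out. At intervals, 0.5 ml of incubation solution was mixed with 0.5 ml Griess reagent (1% sulfanilamide, 0.1% N-naphthylethylenediamine dihydrochloride, 2% o-phosphoric acid in water). The control received an equal amount of solvent and was handled identically.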

Row | Structure (SMILES) | zone of inhibition at 100 µg/disc (Staphylococcus aureus [1]) | zone of inhibition at 200 µg/disc (Staphylococcus aureus [2]) | zone of inhibition at 100 µg/disc (Bacillus subtilis [3]) | zone of inhibition at 200 µg/disc (Bacillus subtilis [4]) | zone of inhibition at 100 µg/disc (Klebsiella pneumoniae [5]) | zone of inhibition at 200 µg/disc (Klebsiella pneumoniae [6]) | zone of inhibition at 100 µg/disc (Proteus vulgaris [7]) | zone of inhibition at 200 µg/disc (Proteus vulgaris [8]) | zone of inhibition at 100 µg/disc (Fusarium solani [9]) | zone of inhibition at 200 µg/disc (Fusarium solani [10]) | zone of inhibition at 100 µg/disc (Curvularia lunata [11]) | zone of inhibition at 200 µg/disc (Curvularia lunata [12]) | zone of inhibition at 100 µg/disc (Aspergillus niger [13]) | zone of inhibition at 200 µg/disc (Aspergillus niger [14]) | inhibition [15] | inhibition [16]
1 | NC1=NC(=S)N=C(N)C1C(CC(=O)c1ccccc1)C(=O)c1ccccc1 (stereo not given) | 22 mm | 24 mm | 23 mm | 24 mm | 19 mm | 21 mm | 17 mm | 19 mm | 16 mm | 20 mm | 19 mm | 22 mm | 14 mm | 19 mm | 37.8% | 35.7%
2 | N=C1ON=C(N)C1C(CS(=O)(=O)c1ccccc1)S(=O)(=O)c1ccccc1 (stereo not given) | 29 mm | 31 mm | 30 mm | 32 mm | 26 mm | 29 mm | 26 mm | 28 mm | 31 mm | 34 mm | 29 mm | 32 mm | 28 mm | 31 mm | 85.8% | 84.9%
3 | Cc1ccc(C(=O)CC(C(=O)c2ccc(C)cc2)C2C(N)=NC(=S)N=C2N)cc1 (stereo not given) | 20 mm | 21 mm | 21 mm | 24 mm | 18 mm | 20 mm | 16 mm | 18 mm | 15 mm | 19 mm | 15 mm | 18 mm | 14 mm | 16 mm | 32.3% | 29.4%
4 | NC1=NC(=O)N=C(N)C1C(CC(=O)c1ccccc1)C(=O)c1ccccc1 (stereo not given) | 11 mm | 14 mm | 16 mm | 15 mm | 11 mm | 12 mm | 12 mm | 14 mm | 13 mm | 16 mm | 16 mm | 20 mm | 14 mm | 17 mm | 24.7% | 26.8%
5 | CN1C(=N)C(C(CC(=O)c2ccccc2)C(=O)c2ccccc2)C(=N)N(C)C1=O (stereo not given) | 10 mm | 13 mm | 9 mm | 11 mm | 7 mm | 9 mm | 6 mm | 8 mm | 11 mm | 13 mm | 13 mm | 15 mm | 12 mm | 16 mm | 23.8% | 22.6%
